Reference: ChEMBL document CHEMBL1140290, “Synthesis and evaluation of (17alpha,20Z)-21-(4-substituted-phenyl)-19-norpregna-1,3,5(10),20-tetraene-3,17beta-diols as ligands for the estrogen receptor-alpha hormone binding domain: comparison with 20E-isomers” (J Med Chem, 2005)

Tests used:
[1] = molecular target: T1, Estrogen receptor (Homo sapiens) (UniProt P03372); assay: Relative binding affinity of E isomers to human ERalpha-HBD at 25 degree C compared to [3H]estradiol
T1 sequence (whole entry): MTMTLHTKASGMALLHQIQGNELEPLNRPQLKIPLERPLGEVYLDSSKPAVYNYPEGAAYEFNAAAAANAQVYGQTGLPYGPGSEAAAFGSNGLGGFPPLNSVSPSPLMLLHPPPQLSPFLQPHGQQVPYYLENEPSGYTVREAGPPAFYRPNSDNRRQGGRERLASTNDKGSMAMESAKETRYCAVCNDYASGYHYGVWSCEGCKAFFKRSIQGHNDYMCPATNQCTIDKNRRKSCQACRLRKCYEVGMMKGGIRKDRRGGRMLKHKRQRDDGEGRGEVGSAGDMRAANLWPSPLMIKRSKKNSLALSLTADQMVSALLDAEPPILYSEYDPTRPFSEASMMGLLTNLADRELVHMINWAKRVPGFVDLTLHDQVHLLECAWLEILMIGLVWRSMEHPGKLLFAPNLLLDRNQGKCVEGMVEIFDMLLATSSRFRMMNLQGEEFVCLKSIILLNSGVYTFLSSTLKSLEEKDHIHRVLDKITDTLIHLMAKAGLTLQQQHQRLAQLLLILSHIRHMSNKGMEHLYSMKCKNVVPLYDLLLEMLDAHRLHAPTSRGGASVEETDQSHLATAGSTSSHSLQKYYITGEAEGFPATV

[2] = molecular target: T2, Estrogen receptor (Rattus norvegicus) (UniProt P06211+Q62986); assay: Effective dose of E-isomer in rat uterotrophic growth assay compared to 10 nmol estradiol; assay type: functional
[3] = molecular target: T1, Estrogen receptor (Homo sapiens); assay: Relative binding affinity of Z isomers to human ERalpha-HBD at 25 degree C compared to [3H]estradiol
Procedure, shortened: (§1)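 ERα-HBD (33 kDa) expressed in BL21 cells, induced with 0.6 mM IPTG for 3 h at room temperature. Lysed by sonication in Tris/NaCl/EDTA/DTT/1 M urea buffer, pH 7.4, clarified at 30000g, and diluted to 50 nM ER. […] Bound and free separated with dextran-coated charcoal. RBA = 100×[E]/[C], from 50% inhibition on a best-fit curve.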

[4] = molecular target: T1, Estrogen receptor (Homo sapiens); assay: Relative binding affinity of E isomers to human ERalpha-HBD at 4C compared to [3H]-estradiol
[5] = molecular target: T2, Estrogen receptor (Rattus norvegicus); assay: Effective dose of Z-isomer in rat uterotrophic growth assay compared to 10 nmol estradiol; assay type: functional
[6] = molecular target: T1, Estrogen receptor (Homo sapiens); assay: Relative binding affinity of Z isomers to human ERalpha-HBD at 4C compared to [3H]estradiol; procedure, shortened: as §1

Row | Compound | RBA [1] [%] | ED50 [2] [nmol] | RBA [3] [%] | RBA [4] [%] | ED50 [5] [nmol] | RBA [6] [%]
1 | C[C@]12CC[C@@H]3c4ccc(O)cc4CC[C@H]3[C@@H]1CC[C@@]2(O)/C=C\c1ccccc1 | 9 |  | 66 | 16 |  | 57
2 | COc1ccc(/C=C\[C@]2(O)CC[C@H]3[C@@H]4CCc5cc(O)ccc5[C@H]4CC[C@@]32C)cc1 | 32 |  | 39 | 36 |  | 20
3 | C[C@]12CC[C@@H]3c4ccc(O)cc4CC[C@H]3[C@@H]1CC[C@@]2(O)/C=C\c1ccc(C#N)cc1 | 27 |  | 12 | 9 |  | 20
4 | C[C@]12CC[C@@H]3c4ccc(O)cc4CC[C@H]3[C@@H]1CC[C@@]2(O)/C=C\c1ccc(C(F)(F)F)cc1 | 8 | 10.6 | 9 | 5 | 1.1 | 5

Second part, the molecule after the results:

Row | RBA [1] [%] | ED50 [2] [nmol] | RBA [3] [%] | RBA [4] [%] | ED50 [5] [nmol] | RBA [6] [%] | Compound
5 | 22 | 72 | 44 | 24 | 2.3 | 43 | C[C@]12CC[C@@H]3c4ccc(O)cc4CC[C@H]3[C@@H]1CC[C@@]2(O)/C=C\c1ccc(F)cc1
6 | 60 |  | 29 | 53 |  | 22 | CC(=O)c1ccc(/C=C\[C@]2(O)CC[C@H]3[C@@H]4CCc5cc(O)ccc5[C@H]4CC[C@@]32C)cc1
7 | 18 | 5.5 | 9 | 10 | 4.2 | 10 | Cc1ccc(/C=C\[C@]2(O)CC[C@H]3[C@@H]4CCc5cc(O)ccc5[C@H]4CC[C@@]32C)cc1
8 | 25 |  | 25 | 21 |  | 12 | C[C@]12CC[C@@H]3c4ccc(O)cc4CC[C@H]3[C@@H]1CC[C@@]2(O)/C=C\c1ccc(O)cc1
9 |  |  | 26 |  |  | 22 | C[C@]12CC[C@@H]3c4ccc(O)cc4CC[C@H]3[C@@H]1CC[C@@]2(O)/C=C\c1ccc(N)cc1
